Tested on: RAN translation of r(G4C2)^exp
Experiment: RAN translation assay in HEK293T cells co-transfected with
Format: cell-based
Settings: read-out: IC50 for inhibition of RAN translation, approximate values
Summary of the method: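 HEK293T cells in DMEM/10% FBS at ~80% confluency were co-transfected with (G4C2)66-no ATG-GFP and an mCherry control plasmid, reseeded, and dosed 2 h later. After 24 h with compound, cells were lysed in 100 mM potassium phosphate pH 7.8 with 0.2% Triton X-100. GFP (ex 485/20, em 528/20) and mCherry (ex 530/25, em 590/35) were read, and the untransfected-cell-background-corrected GFP/mCherry ratio was used.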

SMILES: Cc1c2ccnc(C(=O)NCCN(C)C)c2cc2c3cc(O)ccc3n(C)c12 [Compound 2]
- IC50: ~300 nM

Source: PMC9860304 (Proceedings of the National Academy of Sciences of the …, 2022)
